KCNK9 block = inhibitors of human KCNK9 two-pore domain potassium channel | Q9NPC2 | HEK293 KCNK9, FluxOR thallium flux fluorescence; active compounds read low | B-score at 10 µM | 1.2% of 310,000 active;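 active = ratio B-score over 3 SD below the library mean, with starting fluorescence within 5 SD of its mean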;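 also: negative B-score means less thallium flux so channel inhibition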
hERG rescue = shields human hERG channel from block by proarrhythmic agents; 0.51% of 310,000 active; Q12809; activation (rescue from dofetilide block), less the hit threshold, % at 10 µM; CHO-hERG, FluxOR thallium flux, dofetilide IC70 present;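 active = activation above the mean of controls blocked by dofetilide plus 5 SD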;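 also: thallium influx through hERG after potassium depolarization seen as dye fluorescence rise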
Target sequence (Q12809 whole entry, looked up): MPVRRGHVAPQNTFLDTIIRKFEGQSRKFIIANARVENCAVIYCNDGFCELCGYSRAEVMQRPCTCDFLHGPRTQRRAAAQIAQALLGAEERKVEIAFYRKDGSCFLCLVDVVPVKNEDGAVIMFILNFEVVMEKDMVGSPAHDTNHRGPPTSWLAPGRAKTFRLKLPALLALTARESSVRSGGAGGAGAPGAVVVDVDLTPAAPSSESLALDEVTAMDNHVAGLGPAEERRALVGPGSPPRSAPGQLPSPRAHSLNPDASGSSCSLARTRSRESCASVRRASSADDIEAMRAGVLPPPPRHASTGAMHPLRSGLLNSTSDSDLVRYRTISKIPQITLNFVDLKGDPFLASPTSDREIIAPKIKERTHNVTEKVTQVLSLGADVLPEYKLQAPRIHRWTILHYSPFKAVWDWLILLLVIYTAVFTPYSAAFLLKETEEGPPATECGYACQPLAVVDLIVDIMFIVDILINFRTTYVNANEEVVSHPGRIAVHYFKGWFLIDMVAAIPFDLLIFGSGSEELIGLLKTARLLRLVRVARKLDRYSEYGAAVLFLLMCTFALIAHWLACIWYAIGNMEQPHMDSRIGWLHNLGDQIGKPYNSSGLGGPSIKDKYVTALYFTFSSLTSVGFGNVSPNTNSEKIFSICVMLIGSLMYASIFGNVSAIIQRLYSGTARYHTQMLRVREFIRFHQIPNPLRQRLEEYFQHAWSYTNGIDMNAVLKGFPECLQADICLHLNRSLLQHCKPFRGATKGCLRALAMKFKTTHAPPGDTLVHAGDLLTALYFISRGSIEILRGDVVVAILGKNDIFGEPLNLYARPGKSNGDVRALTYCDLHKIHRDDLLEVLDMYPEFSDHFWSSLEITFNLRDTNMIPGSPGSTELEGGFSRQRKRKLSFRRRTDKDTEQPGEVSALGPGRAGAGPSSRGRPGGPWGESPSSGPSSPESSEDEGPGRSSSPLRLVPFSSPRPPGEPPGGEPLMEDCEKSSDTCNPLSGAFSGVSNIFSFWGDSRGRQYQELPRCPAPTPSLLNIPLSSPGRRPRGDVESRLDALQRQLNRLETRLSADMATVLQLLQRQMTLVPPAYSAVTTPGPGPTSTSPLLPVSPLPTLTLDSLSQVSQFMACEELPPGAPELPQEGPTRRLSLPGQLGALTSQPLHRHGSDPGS
KCNQ1 pot = potentiates or activates the human KCNQ1 potassium channel. CHO-K1 KCNQ1, thallium flux FluxOR fluorescence; active compounds read high. AID 2648. B-score at 10 µM. P51787. 0.35% of 310,000 active;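 active = fluorescence ratio B-score, a plate-corrected score, at least three library SD, with initial intensity B-score within 5 SD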
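Material: CHO-K1 cells stably expressing KCNQ1. Medium: assay buffer for compound exposure, DMSO matched across wells. Reagent: K+/Tl+ depolarizing stimulus. Compound dosing: single-concentration screen. Times: 37 °C overnight plating, 90-min dark dye load, 20-min compound pretreatment. Technique: FluxOR Tl+ flux fluorescence.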
KCNK3 inh = human KCNK3 channel inhibition, primary screen. B-score at 10 µM. AID 602410. CHO-KCNK3 thallium flux, FluxOR fluorescence; active compounds read low. 0.84% of 340,000 active;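 active = B-score under library mean minus 4 SD, starting fluorescence ratio at most library mean plus 5 SD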;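 also: more negative B-score means stronger inhibition of thallium flux through KCNK3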
KCNQ1 block = human KCNQ1 channel inhibition; B-score at 10 µM; AID 2642; 1.3% of 310,000 active; P51787; CHO-K1 KCNQ1, FluxOR thallium flux fluorescence; active compounds read high;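 active = compounds whose thallium flux B-score, printed positive for inhibition, exceeds three library SD while starting fluorescence stays within three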;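 also: channel opened by potassium depolarization with thallium stimulus after 20 min compound exposure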
KCC2 mod = KCC2 (human) Cl- transport modulation. Q9H2X9. KCC2 cells, thallium flux FluoZin-2 fluorescence. B-score of Tl+ flux slope (higher = more flux/activation; lower = inhibition) at 10 µM. 2.2% of 190,000 active. AID 1456;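 active = thallium flux slope and its plate-corrected score both differing from the plate sample mean at a set confidence after two filtering rounds, in either direction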;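 also: slope of fluorescence scaled to starting intensity during 10 to 20 s after thallium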
KCC2 secondary = KCC2 (human) modulation, secondary assay | 15% of 3,700 active | AID 1713 | normalised thallium flux (F/F0 slope) at 10 µM | shares compounds with KCC2 mod | HEK293-KCC2, thallium flux, FluoZin2 fluorescence; active compounds read high;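 active = thallium flux slope above the same plate's solvent-only control mean plus 3 SD; inconclusive = the two replicate wells disagree; inactive = no significant difference from solvent-only control wells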
KCC2 bumet counter = bumetanide-insensitive thallium flux in KCC2 cells with ouabain, counter-screen | 49% of 3,700 active | shares compounds with KCC2 mod | AID 1714 | HEK293-KCC2 + bumetanide/ouabain, thallium flux FluoZin2; active compounds read high | normalized thallium flux at 10 µM;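 active = thallium entry rate above the same plate's blocked-transporter control wells by more than 3 SD; inconclusive = the two repeat wells disagree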;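 also: raw slope of fluorescence over initial fluorescence between 10 and 20 s after thallium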
KCC2 secondary2 = confirmation of human KCC2 transport modulators; shares compounds with KCC2 mod; HEK293-KCC2, thallium flux FluoZin2 fluorescence; actives lie on both sides; F/F0 rise rate, 10–20 s post-thallium; normalized thallium flux at 10 µM; 23% of 3,700 active; AID 1715;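 active = thallium flux slope more than 3 SD above or below the plate's solvent-only control mean, mostly below; inconclusive = the two repeat wells disagreed; inactive = no significant shift from solvent-only controls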;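 also: raw slope with 0.1% DMSO as baseline and bumetanide as block control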
HEK counter1 = acts in parental HEK cells, KCC2 counter-screen | shares compounds with KCC2 mod | HEK293 parental cells, thallium flux FluoZin2, ouabain; baseline-ratio fluorescence slope, 10–20 s after thallium | thallium flux rate (normalised fluorescence) at 10 µM | 46% of 3,700 active | AID 1716;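 active = thallium flux rate significantly above the same plate's solvent-only control wells, beyond their mean plus 3 SD; inconclusive = the two replicate wells gave conflicting results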
KCC2 retest ouab = modulates human KCC2 on retest with ouabain | shares compounds with KCC2 mod | HEK293-KCC2, thallium flux FluoZin2 fluorescence; bidirectional: low = inhibitor, high = activator | raw Tl+ flux slope (below DMSO = inhibition, above = activation) at 10 µM | 48% of 3,700 active;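 active = thallium flux slope beyond 3 SD from same-plate DMSO control mean in most replicates, usually higher, sometimes lower; inconclusive = repeat tests gave conflicting results; inactive = no significant difference from controls in most replicates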;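 also: slope of initial-normalized fluorescence between seconds 10 and 20 after thallium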
HEK293 Tl flux2 = counter-screen for KCC2 modulators: effect in parental HEK293 cells | thallium flux slope at 10 µM | thallium flux FluoZin-2 fluorescence slope | AID 1718 | shares compounds with KCC2 mod | 33% of 3,700 active;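 active = thallium flux slope above the same plate's solvent-control mean plus 3 SD in both duplicate wells; inconclusive = duplicate wells that disagreed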;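 also: run without ouabain in cells lacking the KCC2 cotransporter; slope of fluorescence scaled to its starting value between 10 and 20 s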
* hit, by the source's call. Rows were chosen to be rich in hits. Some 4.1% of all compounds tested hit in one or more screens of this group.

`CS(=O)(=O)N1CCCC(C(=O)Nc2ccccc2)C1` (stereo not drawn) gave KCNK9 block inactive, hERG rescue -1, KCNQ1 pot inactive, KCNK3 inh inactive and KCNQ1 block inactive.
Screening O=C(COc1ccc(Cl)cc1)Nc1nnc(-c2ccc3c(c2)CCCC3)o1 returned KCNK9 block inactive, hERG rescue -2, KCNQ1 pot inactive, KCNK3 inh inactive, KCNQ1 block inactive, KCC2 mod 6.2*, KCC2 secondary inconclusive, KCC2 bumet counter 0.021*, KCC2 secondary2 0.037, HEK counter1 inconclusive, KCC2 retest ouab 0.032* and HEK293 Tl flux2 inconclusive.
COc1ccccc1NC(=O)c1ccc(COc2ccccc2OC)o1 was read as KCNK9 block inactive, hERG rescue 3, KCNQ1 pot inactive, KCNK3 inh inactive, KCNQ1 block inactive, KCC2 mod -3.7*, KCC2 secondary 0.0054, KCC2 bumet counter inconclusive, KCC2 secondary2 inconclusive, HEK counter1 0.0067, KCC2 retest ouab inconclusive and HEK293 Tl flux2 0.011.
Screening CCOC(=O)c1c(C)[nH]c(=S)c(C#N)c1-c1ccc(OC)cc1 returned KCNK9 block inactive, hERG rescue -8, KCNQ1 pot inactive, KCNK3 inh inactive, KCNQ1 block inactive and KCC2 mod -1.5.
`CSc1ccccc1NC(=O)c1cc(C(C)C)on1` gave KCNK9 block inactive, hERG rescue -11, KCNQ1 pot inactive, KCNK3 inh inactive, KCNQ1 block inactive, KCC2 secondary 0.0081, KCC2 bumet counter 0.0042, KCC2 secondary2 0.028, HEK counter1 0.0073, KCC2 retest ouab 0.017 and HEK293 Tl flux2 0.0099.
For CCn1c(SCC(N)=O)nnc1-c1ccc(S(=O)(=O)N2CCN(C)CC2)cc1 the results were KCNK9 block inactive, hERG rescue -12, KCNQ1 pot inactive, KCNK3 inh inactive, KCNQ1 block inactive, KCC2 mod 3.7*, KCC2 secondary 0.0094, KCC2 bumet counter 0.0073, KCC2 secondary2 0.035, HEK counter1 inconclusive, KCC2 retest ouab 0.023 and HEK293 Tl flux2 inconclusive.
For COc1ccc(OC)c(NC(=O)Cc2coc3ccc(C)cc23)c1 the results were KCNK9 block inactive, hERG rescue -6, KCNQ1 pot inactive, KCNK3 inh inactive, KCNQ1 block inactive and KCC2 mod -0.024.
CCOc1ccccc1C1C(C#N)=C(N)Oc2n[nH]c(CC)c21 (stereo not drawn) was read as KCNK9 block inactive, hERG rescue -7, KCNQ1 pot inactive, KCNK3 inh inactive, KCNQ1 block inactive, KCC2 mod -4.9*, KCC2 secondary 0.0086, KCC2 bumet counter 0.007, KCC2 secondary2 0.03, HEK counter1 0.0064, KCC2 retest ouab 0.02 and HEK293 Tl flux2 0.0093.
`COc1ccc(-n2c(C)cc(C(=O)CN3C(=O)c4ccccc4C3=O)c2C)cc1` gave KCNK9 block inactive, hERG rescue -6, KCNQ1 pot inactive, KCNK3 inh inactive, KCNQ1 block inactive and KCC2 mod -0.55.
Screening Cc1ccc(NC2=C(NC(=O)c3ccccc3)C(=O)c3ccccc3C2=O)cc1Cl returned KCNK9 block inactive, hERG rescue 4, KCNQ1 pot inactive, KCNK3 inh inactive, KCNQ1 block inactive and KCC2 mod -0.86.
`CC(NC(=O)CN(C)Cc1cccc(Cl)c1)c1ccccc1` (stereo not drawn) gave KCNK9 block inactive, hERG rescue -11, KCNQ1 pot inactive, KCNK3 inh inactive and KCNQ1 block inactive.
`O=C(NCCSCc1ccccc1)c1cc(S(=O)(=O)N2CCOCC2)ccc1F` gave KCNK9 block inactive, hERG rescue -13, KCNQ1 pot inactive, KCNK3 inh inactive, KCNQ1 block inactive, KCC2 mod -3.8*, KCC2 secondary 0.0063, KCC2 bumet counter 0.0051, KCC2 secondary2 0.026*, HEK counter1 0.0076, KCC2 retest ouab inconclusive and HEK293 Tl flux2 0.011.
O=C1Nc2ccc([N+](=O)[O-])cc2OC1CCN1CCN(Cc2ccccc2)CC1 (stereo not drawn) was read as KCNK9 block inactive, hERG rescue -13, KCNQ1 pot inactive, KCNK3 inh inactive, KCNQ1 block inactive, KCC2 mod -4.2*, KCC2 secondary 0.01, KCC2 bumet counter 0.0063, KCC2 secondary2 0.026*, HEK counter1 0.0083, KCC2 retest ouab 0.013* and HEK293 Tl flux2 0.011.
`CCOC(=O)Cc1csc(SCC(=O)N2CCN(c3ccccc3)CC2)n1` gave KCNK3 inh inactive.
`Cc1ccc(S(=O)(=O)NCc2csc(-c3cccs3)n2)cc1` gave KCNK9 block inactive, hERG rescue -6, KCNQ1 pot inactive, KCNK3 inh inactive, KCNQ1 block inactive, KCC2 mod -2.1*, KCC2 secondary 0.0054, KCC2 bumet counter 0.0035, KCC2 secondary2 0.022*, HEK counter1 0.0063, KCC2 retest ouab 0.012* and HEK293 Tl flux2 inconclusive.
CN(CCc1ccccc1)C(=O)c1ccc(NC(=O)Cc2ccc(NC(=O)C3CCCN(C(=O)c4ccccc4)C3)cc2)cc1 (stereo not drawn) was read as KCNK3 inh inactive.
COc1cc2[nH]c(=S)n(C3CCCC3)c(=O)c2cc1OC was read as KCNK9 block inactive, hERG rescue -13, KCNQ1 pot inactive, KCNK3 inh inactive, KCNQ1 block inactive, KCC2 mod 24*, KCC2 secondary inconclusive, KCC2 bumet counter 0.043*, KCC2 secondary2 0.029, HEK counter1 0.017*, KCC2 retest ouab 0.038* and HEK293 Tl flux2 0.01*.

Bioassay records (PubChem)
